Source: PubChem BioAssay
Statin myotox sup = suppressors of statin myotoxicity in C2C12 myotubes, primary screen, cell-based, single point, plate reader. rescue of ATP level, % at 7.49 µM. actives 0.78% (n = 330,000). C2C12 myotubes + simvastatin, ATP luminescence, 48 h; scaled: DMSO 0, geranylgeraniol control 100;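 active = mean ATP rescue above about 67%, or every replicate alone reaching that limit, limit read from the data, passing the limit was not always enough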;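 note: myotubes were challenged with 10 µM simvastatin during compound exposure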
Mot1-301 SUMO = yeast Mot1-301 growth rescue at high temperature, primary screen, SUMOylation pathway inhibitor project, S. cerevisiae, ATP luminescence, 38.5C | growth rescue, % at 18.8 µM | actives 1% (n = 320,000) | S. cerevisiae Mot1-301 growth rescue; percent above DMSO median, 100 means doubled;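 active = every valid replicate shows activation above 250% relative to neutral control wells; inactive = the rest, any valid replicate at or below 250%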
Cneo AK release = Cryptococcus neoformans cell lysis inducers, primary screen, AK release luminescence, single concentration | C. neoformans lysis, adenylate kinase release luminescence, 4 h; normalised: neutral wells 0, clomiphene wells 100 | actives 0.2% (n = 360,000) | lysis activity, % at 15 µM | AID 651654, 2012;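 active = mean lysis activity across replicates of at least 80%, whatever share of replicates individually reach that level; inactive = mean lysis activity below 80%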
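Schedule: static 4 h at 37 °C with compound, 1 h detection; system: C. neoformans cells; benchmarks: Clomiphene as positive control; buffer or medium: fresh YPD medium; measure: luminescence rise reflecting yeast cell lysis; measured by: luminescent adenylate kinase detection reagent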
Yeast Mot1 SUMO = growth restoration of Mot1-301 yeast on galactose, dose response, SUMO pathway inhibitor project, whole organism, S. cerevisiae, ATP luminescence, cherry-picked samples. growth activity, percent, % at 42 µM. 2,300 tested, under 10 active. AID 493004, 2010. shares compounds with Mot1-301 SUMO. S. cerevisiae Mot1-301 galactose growth, 24 h; -100 = growth of slx-deleted rescue strain;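 active = Signal drops as the depositor expects, and the fitted half-maximal dose is no more than ten times the top valid tested dose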;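 note: more negative values mean stronger growth rescue toward the control strain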
Large screens that a line does not name were inactive (follow-up assays come after a bar, where shown). An excerpt weighted towards active compounds, which were near 1.5% of everything screened.

COc1ccc(S(=O)(=O)Cc2ccc(C(=O)NCc3cccs3)o2)cc1	Mot1-301 SUMO 462 | Yeast Mot1 SUMO inactive
C[C@H](CO)N1C[C@H](C)[C@@H](CN(C)Cc2ccc(Cl)c(Cl)c2)OCCCC[C@H](C)Oc2ccc(NS(=O)(=O)c3ccc(Cl)cc3)cc2C1=O	none (no result: Statin myotox sup, Mot1-301 SUMO)
CN(CP(=O)(O)C(O)c1ccccc1)S(C)(=O)=O (configuration not stated)	Mot1-301 SUMO 935 | Yeast Mot1 SUMO inactive
CC[C@@]1(c2ccccc2OC)ON(c2ccccc2C(F)(F)F)C1=O	none
CCOc1ccc(C(=O)NCC2OCCc3ccccc32)cc1 (configuration not stated)	Mot1-301 SUMO 747.5 | Yeast Mot1 SUMO inactive
CCOC(=O)NC(=S)Nc1cccc(C)n1	none (no result: Mot1-301 SUMO)
Cc1ccc(N2CC(C(=O)NC3=NCCS3)CC2=O)cc1C (configuration not stated)	none
COCC(=O)Nc1ccc2c(c1)OC[C@@H](C)N(CCC(F)(F)F)C[C@H](C)[C@H](OC)CN(C)C2=O	none (no result: Mot1-301 SUMO)
C[C@H]1CCCCO[C@H](CN(C)S(=O)(=O)c2ccc(F)cc2)[C@@H](C)CN([C@@H](C)CO)C(=O)c2cc(NC(=O)Cc3ccccc3)ccc2O1	none (no result: Mot1-301 SUMO)
CC(=O)N(C)C[C@H]1[C@H](c2ccc(-c3cccnc3)cc2)[C@@H](CO)N1C(=O)C1CC1	none (no result: Mot1-301 SUMO)
COc1ccc(C(=O)Nc2ccccc2C(=O)NCCN2CCOCC2)cc1	none
O=C(C[C@@H]1C[C@H]2c3cc(NC(=O)Nc4ccccc4)ccc3O[C@H]2[C@H](CO)O1)NCc1ccncc1	none (no result: Mot1-301 SUMO)
CC(=O)N1[C@@H](CO)[C@@H](c2ccc(C3=CCCC3)cc2)[C@@H]1CNC(=O)CN(C)C	none (no result: Mot1-301 SUMO)
CCOC(=O)N1CCN(C2CC(=O)N(c3ccc(C)cc3)C2=O)CC1 (configuration not stated)	none (no result: Statin myotox sup)
CN(C(=O)c1ccc(NC(=O)Cc2ccc(NC(=O)C3CCN(C(=O)CCc4ccccc4)CC3)cc2)cc1)C1CCCC1	none (no result: Mot1-301 SUMO)
CC(=O)N(C)C[C@@H]1Oc2cc(-c3ccncc3)ccc2S(=O)(=O)N([C@H](C)CO)C[C@@H]1C	none (no result: Mot1-301 SUMO)
COc1cccc(S(=O)(=O)N[C@H]2CC[C@H](CC(=O)NC3CCC3)O[C@@H]2CO)c1	none (no result: Mot1-301 SUMO)
Cc1ccccc1NC(=O)c1cccc(N2C(=O)C3C4CCC(C4)C3C2=O)c1 (configuration not stated)	none (no result: Statin myotox sup)
CC(C)C#Cc1ccc2c(c1)O[C@@H](CN(C)C(=O)C1CCCCC1)[C@H](C)CN([C@H](C)CO)S2(=O)=O	none (no result: Mot1-301 SUMO, Cneo AK release)
CCOc1ccc(C(=O)Cc2ccc3oc(C(=O)O)cc3c2)c(O)c1	none
O=C(N[C@@H]1CC[C@H](CC(=O)N2CCOCC2)O[C@H]1CO)c1cccc(F)c1	none (no result: Mot1-301 SUMO)
O=c1[nH]cnc2sc3c(c12)CCC3	Mot1-301 SUMO 626 (no result: Cneo AK release) | Yeast Mot1 SUMO inactive
C[C@@H]1CCCCO[C@H](CN(C)C(=O)NC2CCCCC2)[C@H](C)CN([C@@H](C)CO)C(=O)c2cc(NC(=O)CCC(F)(F)F)ccc2O1	none (no result: Mot1-301 SUMO)
CO[C@H]1CN(C)C(=O)c2cc(NC(=O)NC(C)C)ccc2OC[C@H](C)N(C(=O)CC2CC2)C[C@H]1C	none (no result: Mot1-301 SUMO)
O=C(O)c1ccc(/C=N/NC(=O)c2cc(-c3ccc4c5c(cccc35)CC4)n[nH]2)cc1	Mot1-301 SUMO active (no result: Statin myotox sup) | Yeast Mot1 SUMO inactive
O=C(O)C[C@H]1C[C@@H]2c3cc(NC(=O)CC4CC4)ccc3O[C@@H]2[C@@H](CO)O1	none (no result: Mot1-301 SUMO)
O=C(NC1CCCCC1)c1n[nH]c2c1CCCCC2	Mot1-301 SUMO 364 | Yeast Mot1 SUMO inactive
Oc1c(Br)cc(Br)cc1/C=N/N1CCN(Cc2ccccc2)CC1	Mot1-301 SUMO 842.5 (no result: Statin myotox sup, Cneo AK release) | Yeast Mot1 SUMO inactive
CSc1ncc2ncn(C3OC(CO)C(O)C3O)c2n1 (configuration not stated)	Mot1-301 SUMO active | Yeast Mot1 SUMO inactive
O=C(NCCc1ccc(F)cc1)c1cccs1	none (no result: Cneo AK release)
COc1ccccc1NC(=O)N[C@H]1C=C[C@@H](CC(=O)N[C@H](C)c2ccccc2)O[C@H]1CO	none (no result: Mot1-301 SUMO)
Cc1cc(=O)oc(C)c1C(=O)Nc1ccc(Cl)cn1	Mot1-301 SUMO 421 | Yeast Mot1 SUMO inactive
Cc1ccc(S(=O)(=O)Nc2cccc3c2O[C@H](CN(C)C(=O)NC2CCCCC2)[C@@H](C)CN([C@@H](C)CO)C3=O)cc1	none (no result: Mot1-301 SUMO)
COc1ccc(S(=O)(=O)Nc2ccc3c(c2)C(=O)N([C@@H](C)CO)C[C@H](C)[C@H](CN(C)Cc2ccc(Cl)c(Cl)c2)OCCCC[C@@H](C)O3)cc1	none (no result: Mot1-301 SUMO)
CCC(C)[C@H](NC(=O)OC(C)(C)C)C(=O)NCC1CCC(C(=O)N[C@@H](Cc2ccccc2)C(=O)O)CC1 (some centres not stated)	Mot1-301 SUMO 628 | Yeast Mot1 SUMO inactive
CC(C)NC(=O)N[C@H]1CC[C@H](CCNC(=O)C2CC2)O[C@H]1CO	none (no result: Mot1-301 SUMO)
